# Compounds with a hit are over-represented: about 1.7% of the library has one in this group of screens.
# IDE act: IDE (human) activation, cell-based; P14735; HEK cells, FAbeta-B cleavage, fluorescence polarization; 0% vehicle, 100% cell-free pure enzyme wells; activation, % at 5.96 µM; 340,000 tested, 0.073% active; AID 493087;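 active = activation above the mean of all tested compounds plus 3 SD, set per screening campaign, cut at about 17% in these data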
# CSN inh: blocks human CSN-mediated cullin deneddylation. inhibition, % at 12.5 µM. 360,000 tested, 0.38% active. Purified CSN, SCF-Nedd8-OG deneddylation, fluorescence polarization;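 active = pattern-corrected inhibition above about 35%, with an unprinted fluorescence ratio check between 0.5 and 1.5, limit read from the data, passing the limit was not always enough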;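 note: 0% = enzyme with substrate and 100% = substrate without enzyme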
# Target sequence (Q92905 whole entry, looked up, one chain of several): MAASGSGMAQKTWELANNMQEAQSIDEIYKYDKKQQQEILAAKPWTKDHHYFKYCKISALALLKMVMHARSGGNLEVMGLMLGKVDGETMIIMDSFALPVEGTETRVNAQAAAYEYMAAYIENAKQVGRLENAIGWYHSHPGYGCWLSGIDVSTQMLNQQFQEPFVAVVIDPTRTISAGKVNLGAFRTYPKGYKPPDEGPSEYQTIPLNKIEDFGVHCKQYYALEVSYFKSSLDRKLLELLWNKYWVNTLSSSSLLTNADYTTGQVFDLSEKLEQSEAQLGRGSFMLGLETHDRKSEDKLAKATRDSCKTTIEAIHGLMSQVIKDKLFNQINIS
#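 Material: purified human Csn5 enzyme expressed in HEK293T cells / Medium: Tris buffer pH 7.5, NaCl, DTT, Tween-20, trehalose, ovalbumin / Compound dosing: 12.5 µM single point / Schedule: 90 min incubation of compound, enzyme and substrate at room temperature / Signal: fluorescence polarization of the substrate / Control set: no-enzyme wells high, enzyme-with-substrate wells low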
# TPT1 inh: inhibitors of Candida albicans tRNA 2'-phosphotransferase TPT1 | recombinant caTPT1, FP RNA substrate dephosphorylation | 300,000 tested, 0.81% active | inhibition, % at 5 µM;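 active = inhibition above the mean of all tested compounds plus 3 SD, set per screening campaign, cut at about 24% in these data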;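 note: plate controls were DMSO alone for no effect and ferristatin control at 100 nM for full effect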
# Rpn11 block: blocks the human proteasome subunit Rpn11. 360,000 tested, 0.59% active. human 26S proteasome, Ub4-pepOG fluorescence polarization; 20S core pre-blocked with epoxomicin. calls only at 20 µM. O00487;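 active = inhibition at 20 µM, scaled to each plate's controls, above about 33%, limit read from the data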
# HNF4A DNA FP: change in binding of human HNF4 alpha to DNA; P41235; HNF4a-FITC DNA binding, fluorescence polarization, 1 h; activity change, % at 10 µM; 360,000 tested, 0.3% active; AID 1224865; in the data active = activity change above about 30%, passing the limit was not always enough
# IDE cell inh: inhibits human insulin-degrading enzyme in HEK cells. P14735. FAbetaB cleavage, fluorescence polarization. inhibition, % at 5.59 µM. 320,000 tested, 0.41% active;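 active = percent inhibition above the average of all tested compounds plus 3 SD, set per screening campaign, cut at about 16% in these data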;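 note: IDE supplied by intact live HEK cells; FP after avidin binding of uncleaved biotin substrate so inhibition keeps polarization high; 0% = DMSO wells and 100% = 60 µM reference IDE inhibitor Ii1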
# caTPT1 confirm: confirmation of Candida albicans TPT1 inhibitors; shares compounds with TPT1 inh; recombinant caTPT1, fluorescence polarization, RNase T1 coupled; inhibition, % at 5 µM; 2,400 tested, 74% active;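 active = inhibition above the primary screen limit, the mean inhibition of all tested compounds plus 3 SD, cut at about 25% in these data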
# RNase T1 counter: RNase T1 inhibition in TPT1 counter-screen; 2,400 tested, 83% active; inhibition, % at 5 µM; RNase T1 cleavage, fluorescence polarization, 1536-well; shares compounds with TPT1 inh;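 active = inhibition above the solvent-only control well mean plus 3 SD, limit set per screening run, cut at about 23% in these data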;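 note: plate controls were DMSO wells with enzyme for no effect and wells without RNase T1 for full effect; inhibitors block cleavage so intact labeled substrate keeps polarization high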
# Target sequence (P00651 whole entry, looked up): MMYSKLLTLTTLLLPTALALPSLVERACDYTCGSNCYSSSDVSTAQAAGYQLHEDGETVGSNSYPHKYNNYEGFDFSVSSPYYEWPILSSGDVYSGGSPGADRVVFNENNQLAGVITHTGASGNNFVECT
# * = called active by the depositor; i = inactive; . = no result given.
SMILES,IDE act,CSN inh,TPT1 inh,Rpn11 block,HNF4A DNA FP,IDE cell inh,caTPT1 confirm,RNase T1 counter
O=C(O)C1Nc2c(Cl)cc(Cl)cc2C2C=CCC12 (configuration not stated),8.6,36.3,33.2*,.,-58.0,-1.7,11.2,16.5
Cc1ccc(-n2cc(C(=O)c3ccc(N4CCN(C)CC4)cc3)nn2)cc1Cl,7.7,-1.5,2.1,i,105.4*,-2.0,.,.
CN(CC(=O)N1CCN(c2ccccn2)CC1)S(=O)(=O)c1ccc(Cl)cc1,1.1,-5.5,-4.8,i,-5.1,3.8,.,.
O=C(c1ccncc1)N(c1ccc(N2CCOCC2)cc1)C(c1ccccc1)c1nc2ccccc2[nH]1 (configuration not stated),.,-0.9,.,i,-3.6,.,.,.
Cc1cc(C)c(C(=O)c2cccs2)c(C)c1,-0.3,1.0,.,i,2.8,.,.,.
CCN(CC)c1ccc(NC2CC(=O)N(CCc3ccc(OC)cc3)C2=O)cc1 (configuration not stated),0.6,51.4*,3.5,.,57.2*,4.1,.,.
C[C@H](CO)N1C[C@H](C)[C@@H](CN(C)C(=O)NC2CCCCC2)Oc2ccc(NS(=O)(=O)c3ccccc3)cc2C1=O,3.0,-0.8,.,i,3.0,-0.3,.,.
CCOC(=O)N1CCC(N(C(=O)Nc2ccccc2)C(C)CC)CC1 (configuration not stated),-1.8,4.5,-3.9,i,-2.4,1.8,.,.
Fc1ccccc1-c1nc(-c2ccncc2)no1,-4.8,1.0,-0.8,i,2.2,-0.3,.,.
COc1ccc(CCN(C)CCC(=O)Nc2cc(C)ccc2C)cc1OC,2.0,-4.9,3.2,i,-0.8,5.1,.,.
CC1=Nc2ccccc2/C1=C\c1nc(-c2ccc(F)cc2)oc1O,-0.6,2.5,92.9*,i,14.2,5.1,95.6*,101.7*
COc1cccc(NC(=O)COc2ccc(C(=S)N3CCN(C)CC3)cc2OC)c1,0.3,3.1,-1.9,i,-1.6,2.5,.,.
COc1ccc(/C=C(\C#N)C(=O)Nc2cc(C)c(Cl)cc2OC)cc1O,20.2*,0.7,3.2,i,8.4,-3.9,.,.
CC(C)n1cc(C(=O)c2ccccc2O)cc(C#N)c1=O,5.0,7.6,-2.6,i,3.3,3.3,.,.
O=C(Nc1nc2c(s1)CN(Cc1ccccc1)CC2)c1cccc(S(=O)(=O)N2CCc3ccccc32)c1,-3.0,29.9,125.2*,i,46.6,-7.7,93.7*,93.6*
COc1cc(N2CCCC2)c(OC)cc1/C=C(/C#N)c1cccc(F)c1,-16.2,53.5*,143.5*,.,89.1,17.0*,145.2*,140.3*
O=C(c1cc(COc2cccc3cccnc23)on1)N1CCC[C@H]1CO,.,3.3,.,i,2.3,.,.,.
CCOc1ccc(/C=c2\sc3nc(-c4ccco4)nn3c2=O)cc1OCC,1.4,23.6,-7.8,i,-14.7,2.9,.,.
CC(C)NC(=O)NC(=O)COC(=O)c1ccc(S(=O)(=O)Nc2ccccc2)cc1,1.1,-3.2,-2.3,i,-3.5,2.8,.,.
O=C1CSc2ccc(S(=O)(=O)N3CCN(c4ccccc4F)CC3)cc2N1,3.0,0.5,28.0*,i,0.9,0.7,3.2,9.5
CC1CCc2c(sc(Nc3nc4c(F)cccc4s3)c2C(N)=O)C1 (configuration not stated),-4.5,11.6,47.6*,.,36.9*,13.2,57.0*,68.7*
CCCc1nc2c3ccccc3ccn2c1Cc1ccc(OC)cc1C,.,26.3,.,.,42.7*,.,.,.
COCCN=c1scc(-c2ccc3c(c2)NC(=O)CO3)n1/N=C(\C)c1ccc(O)cc1,-4.2,13.4,26.5*,i,3.9,6.2,10.4,17.9
CCOC(=O)C1=C(O)CSC1=Nc1ccccc1,-1.1,1.2,26.8*,i,3.8,2.7,21.0,27.4*
c1ccc(-c2csc3ncnc(N4CCN(Cc5ccc6c(c5)OCO6)CC4)c23)cc1,-0.7,-3.4,-0.2,i,4.6,-3.0,.,.
Nc1ccc2c(c1)C(=O)c1ccccc1-2,-4.0,11.4,-2.5,i,-1.7,5.3,.,.

# High-throughput results from PubChem BioAssay.
